Bioassay records from PubChem.
Only some compounds are listed: those with a hit (about 1.5% of all), similar ones and a draw of the others.
AF4-AF9 inh: blocks AF4 peptide binding to human AF9 | P42568 | AlphaScreen, biotin-AF4 peptide binding to FLAG-AF9 | inhibition, % at 10 µM | actives 0.47% (n = 350,000) | AID 651704;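 active = every replicate reaching a set inhibition limit, whatever the replicate mean, cut at about 25% in these data; inconclusive = mean inhibition reaches that limit but some replicates miss it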
S100A4 MyoIIA: S100A4-myosin IIA interaction inhibition; S100A4/TAMRA-MyoIIA peptide fluorescence polarization; actives 0.14% (n = 360,000); inhibition, % at 10.7 µM; P26447;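 active = mean inhibition of at least 70% across replicates, with every replicate also reaching that level; inconclusive = mean inhibition reaches 70% but some replicates fall short; inactive = mean inhibition below 70%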
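Test system: S100A4 monomer protein. Medium: HEPES buffer with Ca2+, pH 7.2. Reagent: fluorescent myosin IIA peptide, 5 nM. Compound dosing: single-point compound testing. Timing: 5 min between mix addition and reading. Benchmarks: DMSO neutral and TFP positive wells.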
ERAP1 HTS inh: blocks human ERAP1 aminopeptidase activity; Q9NZ08; recombinant ERAP1, Leu-AMC fluorescence, 60 min; inhibition, % at 10.7 µM; actives 0.15% (n = 340,000); AID 652197;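 active = mean replicate inhibition of at least 30%, or all replicates individually reaching that 30% level; inactive = mean below 30% and not every replicate reaching it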
Target sequence (Q9NZ08 whole entry, looked up): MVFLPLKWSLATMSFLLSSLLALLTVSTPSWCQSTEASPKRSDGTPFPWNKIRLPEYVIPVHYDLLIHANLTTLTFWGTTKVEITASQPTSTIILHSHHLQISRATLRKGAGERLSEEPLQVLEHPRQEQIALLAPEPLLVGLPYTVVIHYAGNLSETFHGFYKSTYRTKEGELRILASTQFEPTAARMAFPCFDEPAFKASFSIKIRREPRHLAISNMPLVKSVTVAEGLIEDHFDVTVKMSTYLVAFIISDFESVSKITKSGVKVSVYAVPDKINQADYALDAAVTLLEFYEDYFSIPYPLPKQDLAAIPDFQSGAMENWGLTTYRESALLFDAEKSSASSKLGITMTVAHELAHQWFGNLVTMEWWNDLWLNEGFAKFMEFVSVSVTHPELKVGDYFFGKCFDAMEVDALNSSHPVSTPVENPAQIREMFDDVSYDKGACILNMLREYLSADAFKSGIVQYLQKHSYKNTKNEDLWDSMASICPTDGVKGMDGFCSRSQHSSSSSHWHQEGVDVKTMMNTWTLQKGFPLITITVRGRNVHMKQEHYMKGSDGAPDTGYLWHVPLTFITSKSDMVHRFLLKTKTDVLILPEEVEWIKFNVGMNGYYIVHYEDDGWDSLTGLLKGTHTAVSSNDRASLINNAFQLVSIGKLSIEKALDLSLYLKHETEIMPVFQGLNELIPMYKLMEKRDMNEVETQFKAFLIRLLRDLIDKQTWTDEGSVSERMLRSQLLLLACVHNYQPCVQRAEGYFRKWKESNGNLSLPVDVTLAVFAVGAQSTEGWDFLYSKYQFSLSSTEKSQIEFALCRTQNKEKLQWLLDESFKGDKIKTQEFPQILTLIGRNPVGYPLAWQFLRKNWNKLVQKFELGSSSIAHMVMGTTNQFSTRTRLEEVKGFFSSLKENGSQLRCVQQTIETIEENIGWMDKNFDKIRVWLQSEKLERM
GSIS activator: GLuc luminescence reporter in INS-1E cells, primary screen for activators of glucose-dependent secretion of insulin; INS-1E GLuc reporter insulin secretion, 2-3 h; activation, % at 16.6 µM; actives 0.61% (n = 370,000);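 active = lowest replicate activation of at least 40%, so every replicate reaches that level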
RAD52 anneal inh: blocks human RAD52 DNA annealing; actives 0.46% (n = 360,000); AID 651710; P43351; recombinant RAD52 DNA annealing, FRET fluorescence; inhibition, % at 18.7 µM;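 active = every replicate showing at least 50% inhibition; inconclusive = mean inhibition at least 50% but not in every replicate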
Large screens that a line does not name were inactive; ! = not confirmed by another sample.

CN(C)C(=O)[C@@H]1[C@@H](CO)[C@@H]2Cn3c(ccc(C4=CCCC4)c3=O)[C@H]1N2CCC(F)(F)F	none
CCNC(=O)C[C@@H]1CC[C@@H]2[C@@H](COc3ccc(NC(=O)c4cc(C)on4)cc3C(=O)N2C)O1	none
O=C(c1ccc([N+](=O)[O-])o1)N1CCN(c2nc3c(Cl)cccc3s2)CC1	none
CN(C)c1ccc(/C=C(\NC(=O)c2ccccc2)C(=O)NCCN2CCOCC2)cc1	GSIS activator 41
COc1ccc(-c2cc(C(F)(F)F)nc(S(=O)(=O)CCCC(=O)Nc3cccnc3Cl)n2)cc1OC	ERAP1 HTS inh 50
CCOC(=O)c1cn(-c2ccccc2)nc1-c1ccncc1	GSIS activator 40 (no result: AF4-AF9 inh)
Cc1ccc2c(c1)S/C(=C/c1ccc[n+](C)c1)N2CCO	ERAP1 HTS inh 52
C[C@@H]1CN([C@@H](C)CO)C(=O)c2cc(NC(=O)NC3CCCCC3)ccc2O[C@@H](C)CCCCO[C@H]1CN(C)Cc1ccc(C(F)(F)F)cc1	none
CC(C)NC(=O)N1C[C@@H]2C(c3ccc(Br)cc3)[C@H](C1)N2CC(F)(F)F (stereo not given in full)	none (no result: AF4-AF9 inh, S100A4 MyoIIA, ERAP1 HTS inh, RAD52 anneal inh)
[O-]/[N+](=C\c1ccc(F)cc1)c1ccccc1	GSIS activator 58.1 (no result: AF4-AF9 inh, S100A4 MyoIIA, ERAP1 HTS inh, RAD52 anneal inh)
CN1c2ccc(Br)cc2[C@@H]2[C@@H](CCN2S(=O)(=O)c2cccc(F)c2)[C@H]1CO	none
Cc1cc(Br)cc(Cl)c1OC(=O)c1cnccn1	none
C[C@H]1CN([C@@H](C)CO)C(=O)c2cccc(NS(C)(=O)=O)c2O[C@@H]1CN(C)CC1CC1	none
COc1cccc(NC(=O)Nc2ccc3c(c2)C(=O)N(C)C[C@H](OC)[C@@H](C)CN(C)[C@H](C)CO3)c1	RAD52 anneal inh 94
C=CS(=O)(=O)c1ccc(Oc2ccc(S(=O)(=O)C=C)cc2)cc1	GSIS activator 83
COc1cc(NC(=O)CN2CCC(Cc3ccccc3)CC2)c(C)cc1[N+](=O)[O-]	GSIS activator 58 (no result: AF4-AF9 inh, S100A4 MyoIIA, ERAP1 HTS inh, RAD52 anneal inh)
O=C(C[C@@H]1CC[C@H](NC(=O)c2ccc3c(c2)OCO3)[C@@H](CO)O1)NC1Cc2ccccc2C1	none
Cc1noc(C)c1NC(=O)Nc1ccc2c(c1)CC(=O)N([C@@H](C)CO)C[C@H](C)[C@H](CN(C)CC1CCCCC1)O2	none
CO[C@H]1CN(C)C(=O)c2cc(NC(=O)Nc3cccc(Cl)c3)ccc2OC[C@H](C)N(C)C[C@H]1C	none
COc1cc(-c2cnc3c(NC(C)=O)cc(-c4ccc(N5CCN(C)CC5)cc4)cn23)cc(OC)c1OC	none (no result: GSIS activator)
CCOC(=O)CN1C(=O)S/C(=C/c2ccc(OC)c([N+](=O)[O-])c2)C1=O	none
CC1OC(CC(=O)O)CC2=C1C(=O)c1c(O)cccc1C2=O (stereo not given)	GSIS activator 72.1
CCOCC(=O)Nc1c(C(=O)OCC)oc2ccccc12	GSIS activator 44 (no result: AF4-AF9 inh, S100A4 MyoIIA, ERAP1 HTS inh, RAD52 anneal inh)
N#Cc1cccc(-c2ccc(C3[C@@H]4CN(Cc5ccccc5F)C[C@H]3N4)cc2)c1 (stereo not given in full)	RAD52 anneal inh 83.1!
O=C(C[C@H]1CC[C@H]2[C@@H](COC[C@H](O)CN2Cc2cc(F)ccc2F)O1)N1CCc2ccccc2C1	none
CCNC(=O)C1(C)CCCN1Cc1cccc(C(F)(F)F)c1 (stereo not given)	GSIS activator 44
COc1ccc(C(O)c2nc(-c3ccc(OC)c(OC)c3)cs2)cc1 (stereo not given)	GSIS activator 66.4
COc1ccc(C(=O)C2CCCN(Cc3cccn3-c3nccs3)C2)cc1OC (stereo not given)	GSIS activator 81
C[C@H](CO)N1C[C@H](C)[C@H](CN(C)CC2CCCCC2)Oc2ccc(NS(C)(=O)=O)cc2C1=O	none
COc1ccc(C#Cc2ccc([C@@H]3[C@@H](CO)N4CCCCN(Cc5ccccc5F)C[C@@H]34)cc2)cc1	GSIS activator 95
Cc1noc(C)c1S(=O)(=O)Nc1ccc2c(c1)C(=O)N([C@@H](C)CO)C[C@@H](C)[C@@H](CN(C)C(=O)NC1CCCCC1)OCCCC[C@@H](C)O2	none
CO[C@H]1CN(C)C(=O)c2ccc(NC(=O)C3CC3)cc2OC[C@@H](C)N(Cc2cccnc2)C[C@H]1C	none
CCc1nnc(N2C(=O)c3ccccc3C2(O)c2ccccc2)s1 (stereo not given)	GSIS activator 41.7
COc1cccc2c1C(=O)c1c(O)c3c(c(O)c1C2=O)C[C@](O)(C(C)=O)C[C@H]3O[C@@H]1C[C@@H](N)[C@@H](O)[C@@H](C)O1	AF4-AF9 inh inconclusive, S100A4 MyoIIA active (no result: GSIS activator)
C[C@@H]1CN([C@@H](C)CO)C(=O)c2cc(C3=CCCCC3)cnc2O[C@@H]1CN(C)C(=O)Nc1ccccc1	none
CCCNC(=O)NS(=O)(=O)c1ccc(Cl)cc1	none (no result: GSIS activator)
C[C@@H]1CN([C@@H](C)CO)C(=O)Cc2cc(NC(=O)Nc3cccc4ccccc34)ccc2O[C@H]1CN(C)Cc1ccncc1	none
C[C@H]1CCCCO[C@H](CN(C)Cc2ccncc2)[C@@H](C)CN([C@@H](C)CO)C(=O)c2cc(NC(=O)Nc3ccc(C(F)(F)F)cc3)ccc2O1	RAD52 anneal inh 57
CCCNC(=O)N1CC2(CN(CC3CCCC3)C2)c2c(n(C)c3cc(OC)ccc23)[C@H]1CO	AF4-AF9 inh 28.2
CCOC(=O)c1ccc[n+](C(C)C(=O)c2ccc(-c3ccccc3)cc2)c1 (stereo not given)	none (no result: AF4-AF9 inh, S100A4 MyoIIA, ERAP1 HTS inh, RAD52 anneal inh)
Cc1cc(Br)ccc1NC(=O)CN(C)C(=O)CNC(=O)Cc1ccccc1	none
COc1ccc(C=C2SC(=S)N(CCCC(=O)Nc3ccc(C(=O)O)c(O)c3)C2=O)cc1OC	ERAP1 HTS inh 35
COc1ccc2c3c(n(C)c2c1)[C@@H](CO)N(C(=O)C1CCOCC1)CC31CN(Cc2cccc(F)c2)C1	none (no result: S100A4 MyoIIA, ERAP1 HTS inh, RAD52 anneal inh)
O=C(CCCN1C(=O)/C(=C\c2cccs2)SC1=S)Nc1cccc(C(=O)O)c1	none
O=C(CCCN1C(=O)/C(=C/c2ccco2)SC1=S)Nc1cccc(C(=O)O)c1	ERAP1 HTS inh 32
COc1ccc(CCNc2ccncn2)cc1OC	GSIS activator 45 (no result: AF4-AF9 inh, S100A4 MyoIIA, ERAP1 HTS inh, RAD52 anneal inh)
Cc1ccccc1Nc1c(-c2ccncc2)nc2ccc(Cl)cn12	GSIS activator 40
C[C@@H]1CN([C@H](C)CO)C(=O)c2cc(NC(=O)C3CCCCC3)ccc2O[C@@H](C)CCCCO[C@@H]1CN(C)S(C)(=O)=O	none (no result: AF4-AF9 inh, S100A4 MyoIIA, ERAP1 HTS inh, RAD52 anneal inh)
COc1cc2c3nnc(-c4ccccc4)c-3cn(Cc3ccccc3F)c2cc1OC	GSIS activator 98 (no result: AF4-AF9 inh, S100A4 MyoIIA, ERAP1 HTS inh, RAD52 anneal inh)
c1cc(-c2cc3cc4c(cc3cn2)OCO4)cs1	none
O=C(Cc1ccncc1)Nc1ccc2c(c1)[C@@H]1C[C@H](CC(=O)NC3CCCC3)O[C@H](CO)[C@@H]1O2	none
CC1CC(C)CN(CCCNC(=O)c2cc3c(s2)-c2ccccc2OC3)C1 (stereo not given)	none
CC(=O)N1[C@H](CO)[C@@H](c2ccccc2)C12CN(C(=O)CN1CCOCC1)C2	none (no result: AF4-AF9 inh, S100A4 MyoIIA, ERAP1 HTS inh, RAD52 anneal inh)
CCOC(=O)c1oc2ccccc2c1NC(=O)COC	none (no result: AF4-AF9 inh, S100A4 MyoIIA, ERAP1 HTS inh, RAD52 anneal inh)
O=S(=O)(c1ccc(-c2csc(Nc3ccc(Br)cc3)n2)cc1)N1CCCC1	GSIS activator 89 (no result: AF4-AF9 inh, S100A4 MyoIIA, ERAP1 HTS inh, RAD52 anneal inh)
CCC(=O)N1CC2(CN(Cc3ccc(Cl)cc3)C2)c2c(n(C)c3cc(OC)ccc23)[C@H]1CO	AF4-AF9 inh 28.9
C[C@@H]1CN([C@@H](C)CO)C(=O)CCCn2nncc2CO[C@H]1CN(C)C(=O)Nc1ccc(N2CCN(C)CC2)cc1	RAD52 anneal inh 58.2!
CCN1CCN(c2cc(C)c3cc(NC(=S)N(C)Cc4ccccc4)ccc3n2)CC1	none
O=C(CSc1nnc(CNC(=O)c2ccc(F)cc2)o1)NCC1CCCO1 (stereo not given)	none
CCCNC(=O)c1nnsc1S(=O)(=O)c1ccc(Cl)cc1	GSIS activator 65
